From ChEMBL document CHEMBL4229440, “Novel amino acid-substituted diphenylpyrimidine derivatives as potent BTK inhibitors against B cell lymphoma cell lines” (Bioorg Med Chem, 2018)
The source made the active and inactive calls. The rule behind the calls is not given here.

Columns and labels:
Raji [1] = test: Antiproliferative activity against human Raji cells after 72 hrs by CCK8 assay; assay type: functional, cell-based
[2] = target: Epidermal growth factor receptor (Homo sapiens, UniProt P00533, T790M); test: Inhibition of recombinant human N-terminal GST-tagged EGFR T790M mutant (695-end residues) expressed in baculovirus infected Sf9 cells using poly (4:1 Glu, Tyr) peptide as substrate after 60 mins by ADP-Glo assay
Chain of Epidermal growth factor receptor (P00533 25-1210 T790M limits assumed): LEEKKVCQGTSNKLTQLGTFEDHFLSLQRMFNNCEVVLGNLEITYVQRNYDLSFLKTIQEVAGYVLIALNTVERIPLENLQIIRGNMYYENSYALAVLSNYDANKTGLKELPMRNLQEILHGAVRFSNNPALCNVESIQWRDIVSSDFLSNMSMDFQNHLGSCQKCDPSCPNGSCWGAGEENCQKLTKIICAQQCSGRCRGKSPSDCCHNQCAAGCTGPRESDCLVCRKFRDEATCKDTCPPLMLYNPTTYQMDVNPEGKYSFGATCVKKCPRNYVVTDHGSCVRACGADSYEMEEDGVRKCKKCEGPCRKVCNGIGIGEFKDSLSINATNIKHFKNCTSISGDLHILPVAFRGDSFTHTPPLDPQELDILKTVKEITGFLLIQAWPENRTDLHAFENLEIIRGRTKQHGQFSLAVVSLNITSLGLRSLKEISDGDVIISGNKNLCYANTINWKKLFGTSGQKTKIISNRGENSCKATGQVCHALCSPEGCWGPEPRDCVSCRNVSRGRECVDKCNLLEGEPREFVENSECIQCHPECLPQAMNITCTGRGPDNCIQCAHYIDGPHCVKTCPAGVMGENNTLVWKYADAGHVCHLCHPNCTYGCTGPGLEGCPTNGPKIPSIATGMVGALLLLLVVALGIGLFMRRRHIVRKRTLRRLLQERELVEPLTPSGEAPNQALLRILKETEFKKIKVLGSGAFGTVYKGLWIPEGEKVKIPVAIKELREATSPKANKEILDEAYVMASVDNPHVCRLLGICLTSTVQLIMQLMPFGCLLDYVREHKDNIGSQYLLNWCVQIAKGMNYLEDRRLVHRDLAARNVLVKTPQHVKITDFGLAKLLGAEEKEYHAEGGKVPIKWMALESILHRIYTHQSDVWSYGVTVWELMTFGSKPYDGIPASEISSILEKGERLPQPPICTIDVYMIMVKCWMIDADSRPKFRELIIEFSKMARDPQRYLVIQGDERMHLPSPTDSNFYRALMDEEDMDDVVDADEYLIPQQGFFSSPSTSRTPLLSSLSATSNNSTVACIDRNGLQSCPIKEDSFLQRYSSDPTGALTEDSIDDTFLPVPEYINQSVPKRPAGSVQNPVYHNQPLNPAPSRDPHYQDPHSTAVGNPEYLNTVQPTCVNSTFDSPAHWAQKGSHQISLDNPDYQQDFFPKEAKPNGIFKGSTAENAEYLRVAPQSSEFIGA
How it was run: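 ADP-Glo luminescent kinase assay in 1× kinase buffer with compounds at 0.1 to 1000 nM. The kinase reaction ran 60 min at room temperature, then ADP-Glo reagent stopped it and depleted ATP (40 min, RT). Detection reagent converted ADP to ATP for luciferase read-out (30 min, RT). IC50 came from curve fitting.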

NAMALVA [3] = test: Antiproliferative activity against human NAMALWA cells after 72 hrs by CCK8 assay; assay type: functional, cell-based
How it was run: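 Cells seeded 3,000/well in RPMI-1640 with 10% FBS at 37 °C, 5% CO2, for 4 h, then exposed to compound for 72 h. Concentrations 1.25 to 40 µM, each in five replicates. Cell number set to give an absorbance of 0.5–1.2 at 450 nm. CCK-8 read-out at 450 nm; IC50 fitted by curve fitting; values are the mean of at least three separate experiments.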

Ramos = test: Antiproliferative activity against human Ramos cells after 72 hrs by CCK8 assay; assay type: functional, cell-based
[4] = target: T1, Tyrosine-protein kinase BTK (Homo sapiens, UniProt Q06187); test: Inhibition of full length recombinant human N-terminal His-tagged BTK expressed in baculovirus infected Sf9 cells using poly (4:1 Glu, Tyr) peptide as substrate after 60 mins by ADP-Glo assay
T1 sequence (Q06187 whole entry): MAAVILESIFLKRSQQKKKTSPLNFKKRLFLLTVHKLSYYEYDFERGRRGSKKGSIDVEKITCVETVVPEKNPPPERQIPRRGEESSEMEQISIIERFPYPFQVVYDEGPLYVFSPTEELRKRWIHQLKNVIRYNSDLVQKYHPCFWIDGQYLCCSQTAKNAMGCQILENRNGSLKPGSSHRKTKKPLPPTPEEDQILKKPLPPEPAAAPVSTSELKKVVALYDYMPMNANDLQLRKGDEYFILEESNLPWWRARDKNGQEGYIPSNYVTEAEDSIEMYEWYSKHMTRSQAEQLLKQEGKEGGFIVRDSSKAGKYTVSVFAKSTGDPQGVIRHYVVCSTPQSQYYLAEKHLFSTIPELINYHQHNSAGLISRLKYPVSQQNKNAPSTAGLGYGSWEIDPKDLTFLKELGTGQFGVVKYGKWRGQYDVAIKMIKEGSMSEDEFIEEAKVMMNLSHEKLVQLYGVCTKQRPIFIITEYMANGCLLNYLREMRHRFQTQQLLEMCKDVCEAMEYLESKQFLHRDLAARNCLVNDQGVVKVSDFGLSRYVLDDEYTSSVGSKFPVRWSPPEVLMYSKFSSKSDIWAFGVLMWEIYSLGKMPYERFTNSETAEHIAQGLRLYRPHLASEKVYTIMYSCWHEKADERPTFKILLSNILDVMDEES

[5] = target: T2, Tyrosine-protein kinase JAK3 (Homo sapiens, UniProt P52333); test: Inhibition of recombinant human N-terminal GST-tagged JAK3 (781-end residues) expressed in baculovirus infected Sf9 cells using poly (4:1 Glu, Tyr) peptide as substrate after 60 mins by ADP-Glo assay
T2 sequence (P52333 whole entry): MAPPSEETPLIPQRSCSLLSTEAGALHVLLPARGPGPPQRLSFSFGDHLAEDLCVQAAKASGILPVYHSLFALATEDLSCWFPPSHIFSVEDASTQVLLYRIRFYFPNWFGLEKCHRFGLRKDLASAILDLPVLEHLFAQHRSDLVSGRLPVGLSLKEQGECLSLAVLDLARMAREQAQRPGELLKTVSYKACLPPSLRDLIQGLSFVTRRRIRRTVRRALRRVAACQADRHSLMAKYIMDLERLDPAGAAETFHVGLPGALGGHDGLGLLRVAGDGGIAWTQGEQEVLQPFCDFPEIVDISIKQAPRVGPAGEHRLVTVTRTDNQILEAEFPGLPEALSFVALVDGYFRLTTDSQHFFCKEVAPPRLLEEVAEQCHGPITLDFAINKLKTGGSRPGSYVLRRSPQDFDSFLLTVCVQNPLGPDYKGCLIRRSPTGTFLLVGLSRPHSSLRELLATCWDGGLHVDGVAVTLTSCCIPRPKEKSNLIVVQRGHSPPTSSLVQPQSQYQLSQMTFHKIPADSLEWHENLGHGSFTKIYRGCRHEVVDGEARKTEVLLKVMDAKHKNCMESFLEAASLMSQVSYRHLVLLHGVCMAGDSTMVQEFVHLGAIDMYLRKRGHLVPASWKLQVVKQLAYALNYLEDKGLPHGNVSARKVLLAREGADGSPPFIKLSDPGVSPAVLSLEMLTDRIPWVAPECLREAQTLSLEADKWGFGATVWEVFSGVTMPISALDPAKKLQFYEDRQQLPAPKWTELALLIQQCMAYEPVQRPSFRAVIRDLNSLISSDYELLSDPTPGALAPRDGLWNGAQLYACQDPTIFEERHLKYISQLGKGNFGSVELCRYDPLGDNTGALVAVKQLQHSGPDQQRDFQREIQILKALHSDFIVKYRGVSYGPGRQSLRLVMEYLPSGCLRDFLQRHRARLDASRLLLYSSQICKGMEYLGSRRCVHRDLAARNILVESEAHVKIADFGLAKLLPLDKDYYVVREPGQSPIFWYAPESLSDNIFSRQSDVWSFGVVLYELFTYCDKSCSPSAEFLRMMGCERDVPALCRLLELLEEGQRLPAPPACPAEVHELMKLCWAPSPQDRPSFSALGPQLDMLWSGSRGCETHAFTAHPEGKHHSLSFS
How it was run: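 ADP-Glo luminescent kinase assay with commercial JAK3 kinase enzyme system, in 1× kinase buffer, compounds at 0.1–1000 nM. The kinase reaction ran for 60 min at room temperature, followed by ADP-Glo reagent for 40 min to stop the reaction and deplete ATP, then detection reagent for 30 min. Luminescence was read and curves were fitted to give IC50.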

NAMALVA [6] = test: Induction of apoptosis in human NAMALWA cells assessed as early apoptotic cells at 5 uM after 48 hrs by Annexin V-FITC/propidium iodide staining based flow cytometry (reference value: 0%); assay type: functional
NAMALVA [7] = test: Induction of apoptosis in human NAMALWA cells assessed as late apoptotic cells at 5 uM after 48 hrs by Annexin V-FITC/propidium iodide staining based flow cytometry (reference value: 0%); assay type: functional
NAMALVA [8] = test: Induction of apoptosis in human NAMALWA cells assessed as necrotic cells at 5 uM after 48 hrs by Annexin V-FITC/propidium iodide staining based flow cytometry (reference value: 4.05%); assay type: functional
NAMALVA [9] = test: Induction of apoptosis in human NAMALWA cells assessed as morphological changes at 5 uM by acridine orange/ethidium bromide staining based phase contrast microscopic assay; assay type: functional, cell-based
NAMALVA [10] = test: Induction of apoptosis in human NAMALWA cells assessed as necrotic cells at 1 uM after 48 hrs by Annexin V-FITC/propidium iodide staining based flow cytometry (reference value: 4.05%); assay type: functional
NAMALVA [11] = test: Induction of apoptosis in human NAMALWA cells assessed as late apoptotic cells at 1 uM after 48 hrs by Annexin V-FITC/propidium iodide staining based flow cytometry (reference value: 0%); assay type: functional
NAMALVA [12] = test: Induction of apoptosis in human NAMALWA cells assessed as necrotic cells at 2 uM after 48 hrs by Annexin V-FITC/propidium iodide staining based flow cytometry (reference value: 4.05%); assay type: functional
NAMALVA [13] = test: Potency index, ratio of ibrutinib IC50 to compound IC50 for antiproliferative activity against human NAMALWA cells; assay type: functional
Raji [14] = test: Potency index, ratio of ibrutinib IC50 to compound IC50 for antiproliferative activity against human Raji cells; assay type: functional
NAMALVA [15] = test: Induction of apoptosis in human NAMALWA cells assessed as late apoptotic cells at 2 uM after 48 hrs by Annexin V-FITC/propidium iodide staining based flow cytometry (reference value: 0%); assay type: functional
[16] = target: T1, Tyrosine-protein kinase BTK; test: Inhibition of BTK phosphorylation in human NAMALWA cells after 48 hrs by Western blot method; assay type: cell-based
How it was run: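 NAMALWA cells were treated at 1, 5 and 10 µM for 48 h and lysed; lysates were cleared at 14,000 g for 15 min at 4 °C. 50 µg protein was resolved on 8–12% SDS-PAGE and transferred to PVDF. The membrane was blocked in 5% skim milk for 2 h at room temperature, then probed overnight at 4 °C for BTK and p-BTK. Detection was by ECL.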

NAMALVA [17] = test: Induction of apoptosis in human NAMALWA cells assessed as early apoptotic cells at 2 uM after 48 hrs by Annexin V-FITC/propidium iodide staining based flow cytometry (reference value: 0%); assay type: functional
PBMC = test: Cytotoxicity against human PBMC assessed as morphological changes at 5 to 20 uM after 24 hrs by acridine orange/ethidium bromide staining based phase contrast microscopic method; assay type: cell-based
How it was run: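 PBMC were isolated from a healthy adult 's venous blood (ACD anticoagulant) by Lymphoprep density separation, washed in PBS and seeded at 200,000–250,000 cells/well. Treated in RPMI-1640 with 10% FBS at 37 °C, 5% CO2, for 24 h, with five replicates per concentration. Morphology was checked by phase-contrast microscopy and AO/EB staining; live cells were counted manually in a counting chamber.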

NAMALVA [18] = test: Induction of apoptosis in human NAMALWA cells assessed as early apoptotic cells at 1 uM after 48 hrs by Annexin V-FITC/propidium iodide staining based flow cytometry (reference value: 0%); assay type: functional

SMILES | IC50 (Raji [1]) [µM] | IC50 [2] [µM] | IC50 (NAMALVA [3]) [µM] | IC50 (Ramos) [µM] | IC50 [4] [µM] | IC50 [5] [µM] | Activity (NAMALVA [6]) [%] | Activity (NAMALVA [7]) [%] | Activity (NAMALVA [8]) [%] | Activity (NAMALVA [9]) | Activity (NAMALVA [10]) [%] | Activity (NAMALVA [11]) [%] | Activity (NAMALVA [12]) [%] | Ratio IC50 (NAMALVA [13]) | Ratio IC50 (Raji [14]) | Activity (NAMALVA [15]) [%] | inhibition [16] | Activity (NAMALVA [17]) [%] | Activity (PBMC) | Activity (NAMALVA [18]) [%]
C=CC(=O)Nc1cccc(Nc2nc(Nc3ccc(OCC(=O)NCC(=O)OC)cc3)ncc2Cl)c1 | 18 | > 0.1 | 16.9 | 20.9 | 0.0065 | 0.496 | – | – | – | – | – | – | – | – | – | – | – | – | – | –
C=CC(=O)Nc1cccc(Nc2nc(Nc3ccc(OCC(=O)NC(C)C(=O)OC)cc3)ncc2Cl)c1 (stereo not drawn) | 25.2 | > 0.1 | 29.3 | 40.8 | 0.0087 | > 0.5 | – | – | – | – | – | – | – | – | – | – | – | – | – | –
C=CC(=O)N1CCC[C@@H](n2nc(-c3ccc(Oc4ccccc4)cc3)c3c(N)ncnc32)C1 [IBRUTINIB] | – | – | 19.6 | – | – | – | 4.06 | 5.75 | 0.73 | Active | – | – | – | – | – | – | – | – | – | –
C=CC(=O)Nc1cccc(Nc2nc(Nc3ccc(OCC(=O)NCC(=O)O)cc3)ncc2Cl)c1 | > 40 | > 0.1 | > 40 | > 40 | 0.0112 | > 0.5 | – | – | – | – | – | – | – | – | – | – | – | – | – | –
C=CC(=O)Nc1cccc(Nc2nc(Nc3ccc(OCC(=O)N4CCCC4C(=O)OC)cc3)ncc2Cl)c1 (stereo not drawn) | 6.7 | > 0.1 | 4.8 | 19.7 | 0.0087 | 0.196 | 8.75 | 13.33 | 1.67 | Active | 0.92 | 5.83 | 0.82 | 4 | 3 | 7.43 | Dose-dependent effect | 6.96 | Non-Toxic | 4.94
